STAT3 act = IL-6 driven STAT3 reporter potentiators, primary screen, U3A cells, luciferase, luminescence, MLSCN library; IL-6 STAT3-luciferase reporter; 100% = signal with IL-6 EC80 alone; activation (% of control), % at 5.6 µM; 190,000 compounds, 0.91% hits;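 active = activation above the screen-wide mean of compound activation plus 3 SD, cut at about 130% in these data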;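 also: 0% = background luminescence of wells with medium and substrate only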
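Detection: reporter luminescence signal / Assay system: STAT1-lacking human U3A cells, STAT3 luciferase reporter / Incubation: compound pre-incubation 1 h before IL-6, then 6 h stimulation at 37 °C / Control set: IL-6-only high control / Read-out: % activation relative to IL-6 control / Probe or stimulus: Interleukin-6, 33 ng/mL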
HSV augment = enhancers of HSV replication in host cells, fold increase, host cell viability; HSV replication augmentation in cells; maximum fold increase; 220,000 compounds, 0.005% hits; in the data active = maximum fold increase above about 1.5; tested in PC3 cells
STAT3 blocker = IL-6 driven STAT3 reporter inhibitors, primary screen, U3A cells, luciferase, luminescence, MLSCN library. IL-6 STAT3-luciferase reporter; host cell line lacks STAT1. inhibition, % at 5.5 µM. 190,000 compounds, 0.89% hits. AID 862, 2007;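 active = inhibition above the mean inhibition across all screened compounds plus 3 SD, cut at about 44% in these data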;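 also: 0% = DMSO only wells and 100% = 100 µM nifuroxazide control wells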
STAT1 act = STAT1 signaling activators, primary screen, cell-based, HTS, luciferase reporter; NIH 3T3 STAT1-luciferase reporter, IFN-gamma, luminescence; 100% = IFN-gamma alone, no compound; activation (% of control), % at 5.5 µM; 200,000 compounds, 2.6% hits;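 active = activation above the screen-wide mean activation plus 3 SD, cut at about 130% in these data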;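 also: raw ratio to IFN-gamma control signal so 100% means no change and 0% no light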
KCC2 mod = KCC2 cotransporter modulators, thallium flux, primary screen, cell-based, HEK293 KCC2, FluoZin-2 fluorescence, MLSMR; Solute carrier family 12 member 5 (Homo sapiens), Q9H2X9; KCC2 cells, thallium flux FluoZin-2 fluorescence; B-score of Tl+ flux slope (higher = more flux/activation; lower = inhibition) at 10 µM; 190,000 compounds, 2.2% hits; AID 1456, 2008;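 active = thallium flux slope and its plate-corrected score both differing from the plate sample mean at a set confidence after two filtering rounds, in either direction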;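 also: slope of fluorescence scaled to starting intensity during 10 to 20 s after thallium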
STAT1 inh = STAT1 signaling inhibitors, primary screen, cell-based, HTS, luciferase reporter; NIH 3T3 STAT1-luciferase reporter, IFN-gamma, luminescence; inhibition, % at 5.5 µM; AID 920, 2007; 200,000 compounds, 0.35% hits;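 active = inhibition above a set limit, the mean inhibition across all tested compounds plus 3 SD, cut at about 34% in these data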;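 also: 0% = IFN-gamma with DMSO and 100% = IFN-gamma with 300 µM nifuroxazide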
Starred values were filed as active, the others as inactive; i = inactive; / = not tested or not shown. This is a sample that favours compounds with a hit; in the whole collection about 5.5% have one here.

SMILES	STAT3 act	HSV augment	STAT3 blocker	STAT1 act	KCC2 mod	STAT1 inh
Cc1ccc([N+](=O)[O-])cc1NC(=S)NC(=O)c1ccco1	94.5	i	5.1	98.8	14.6*	1.3
Cc1cccc(C)c1NC(=S)NC(=O)c1ccccc1F	93.0	i	11.5	95.7	35.3*	4.8
CN(CC(=O)O/N=C(\N)c1ccc([N+](=O)[O-])cc1)S(=O)(=O)c1ccc2ccccc2c1	103.3	/	-3.7	94.5	-0.0102	6.0
O=C(Nc1cc2ccccc2oc1=O)c1ccccc1	25.4	i	96.1*	28.7	/	76.3*
Cc1ccc(NC(=S)NNC(=O)c2nn(C)c(C)c2Cl)cc1	99.2	/	11.1	131.1*	0.409	-34.6
CC(=O)N=C1SC2CS(=O)(=O)CC2N1c1ccc(-c2nc3ccc(C)cc3s2)cc1 (stereo unspecified)	106.2	i	-5.1	97.8	-0.298	2.5
COc1ccc(C)cc1NC(=O)c1ccccc1NS(=O)(=O)c1ccc(Cl)s1	73.0	i	36.6	67.4	-3.59*	33.2
NNC(=O)c1cccc(COc2ccc3c(c2)CCC3)c1	18.6	i	95.0*	45.8	-1.02	59.7*
O=C(Cc1ccc(Cl)c(Cl)c1)Nc1ccc2[nH]c(=O)[nH]c2c1	115.3	i	-10.6	107.6	0.997	-9.7
CCCn1c(CCC(=O)O)nc2cc(S(=O)(=O)N3CCCC3)ccc21	/	i	/	/	0.679	/
Clc1ccc(-c2ccc(/C=N/Nc3nncc(-c4ccccc4)n3)o2)cc1	101.5	i	-1.6	106.4	0.241	-6.9
CCN1C(=O)C(F)(CC)C(=O)c2ccccc21 (stereo unspecified)	97.2	i	8.3	97.5	1.02	2.7
Cc1nc2ccc(NC(=O)c3ccc(Cl)c(S(=O)(=O)N(C)c4ccccc4)c3)cc2s1	103.8	/	4.4	97.6	-0.615	2.6
Cn1c(=S)[nH]c2scc(-c3cccs3)c2c1=O	92.8	i	10.9	93.9	58.7*	4.2
COc1cc(C(=O)Nc2ccc3c(c2)OCCO3)ccc1OC(F)F	108.8	i	-6.1	139.6*	-0.709	-40.5
Cc1cccc(C(=O)NC(=S)NNC(=O)COc2c(C)cccc2C)c1	102.0	i	2.5	99.7	36.8*	0.3
Cc1ccc(C(=O)N/N=C\c2cccn2C)cn1	91.8	i	20.5	105.6	1.13	-6.2
Cc1cc(C)nc(Nc2n[nH]c(-c3ccccc3Br)n2)n1	87.2	i	16.6	98.6	-1.51	-1.3
CCN(CC)S(=O)(=O)c1cc(C(=O)OCC(=O)Nc2ccc(-c3nc4ccc(C)cc4s3)cc2)ccc1F	72.1	i	37.7	145.3*	0.372	-49.6
Cc1[nH]n(-c2ccc([N+](=O)[O-])cc2)c(=O)c1N=Nc1nc2ccccc2s1	162.6*	/	-70.3	103.0	1.97	-3.2
Cc1ccc(-n2nc3cc(C)c(NC(=S)NC(=O)/C=C/c4ccco4)cc3n2)cc1	104.3	i	-4.3	113.5	0.714	-15.1
CCSc1nc(O)cc(=O)[nH]1	/	i	/	/	/	/
CSc1ccccc1C(=O)N1CCCCC1	102.8	i	6.3	98.1	-0.109	2.2
COc1ccccc1-c1nnc(SCC(=O)Nc2ccc(Cl)cc2Cl)o1	111.2	i	-9.0	106.2	0.663	-5.2
CC1Cc2ccccc2N1C(=O)COC(=O)c1ccc(Br)o1 (stereo unspecified)	100.0	i	4.6	100.5	-2.18	-2.0
Brc1ccc(-c2noc(COc3ccc4ccccc4c3)n2)o1	111.2	i	-3.9	96.5	0.166	3.9
Fc1ccc(CSc2nc3ccccc3[nH]2)cc1	89.5	i	12.9	129.3*	-1.52	-31.8
O=C(Nc1ccc2c(c1)oc1ccccc12)c1ccc(Br)o1	97.1	i	7.5	139.4*	/	-43.4
COc1ccc(-c2cc3nc(C)cc(C)n3n2)cc1	155.9*	i	-60.2	134.7*	-0.846	-37.5
Fc1ccc(NC(=S)N/N=C/c2cccc(Br)c2)c(F)c1	81.2	i	28.4	98.6	3.97*	1.5
